According to ChEMBL document CHEMBL1772969, “Synthesis, structure-activity relationship, and antimalarial activity of ureas and thioureas of 15-membered azalides” (J Med Chem, 2011):
Activity calls are given as the source filed them. No cut-off for these calls is given here.

Tests used:
[1] = test system: Plasmodium falciparum; assay: Antimalarial activity against multidrug-resistant Plasmodium falciparum TM91C235 after 48 hrs by [3H]hypoxanthine incorporation assay; assay type: functional, organism-based
Summary of the method: (§1)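 [3H]hypoxanthine incorporation assay (Desjardins method, Milhous modification) with 48 h drug exposure. Compounds and controls were 2-fold diluted across 11 concentrations. IC50 was fitted by nonlinear logistic dose-response. Values are averaged where multiple results were generated, with relative errors usually <30%.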

[2] = test system: Plasmodium berghei; assay: Antiplasmodial activity against Plasmodium berghei KBG-173 infected in sc dosed mouse administered bid for 3 days; assay type: functional
Summary of the method: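 Male mice (24-30 g) were infected ip with 5 × 10⁶ P. berghei KBG-173-infected erythrocytes. Drug suspended in palm/peanut oil was given sc twice daily on days 3-5 post-infection at 160, 40 or 10 mg/kg per dose, 0.01 mL/g, in groups of 4-5. Blood films were taken day 6, then biweekly to day 31. Mice smear-negative on day 31 were counted cured. CD50 is the daily dose curing 50%.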

[3] = test system: Plasmodium falciparum; assay: Antimalarial activity against chloroquine-sensitive Plasmodium falciparum D6 after 48 hrs by [3H]hypoxanthine incorporation assay; assay type: functional, organism-based; summary of the method: as §1
[4] = Half life in mouse liver microsomes at 1 uM by LCMS analysis; assay type: ADME, Microsome
Summary of the method: (§2)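 Compound at 1 μM final with 0.5 mg/mL pooled human or mouse liver microsomes, 1.3 mM NADP, 3.3 mM MgCl₂, 0.1 M PBS pH 7.4. Reaction started with 1 U/mL G6PD, shaken at 37 °C. Aliquots quenched with cold acetonitrile at 0, 10, 20, 30 and 60 min and quantified by LCMS. t₁/₂ taken from log plot of total ion chromatogram area remaining.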

[5] = Half life in human liver microsomes at 1 uM by LCMS analysis; assay type: ADME, Microsome; summary of the method: as §2
[6] = test system: HepG2; assay: Cytotoxicity against human HepG2 cells after 1 to 4 hrs by MTS assay; assay type: cell-based
Summary of the method: (§3)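 HepG2 and THP-1 cells grown in RPMI 1640 with 10% FBS at 37 °C, 5% CO₂, and passaged twice weekly. Compounds applied as continuous exposure. Viability read by MTS reagent, 1–4 h incubation, absorbance at 490 nm; IC₅₀ derived.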

[7] = test system: Plasmodium falciparum; assay: Antimalarial activity against chloroquine/pyrimethamine-resistant Plasmodium falciparum W2 after 48 hrs by [3H]hypoxanthine incorporation assay; assay type: functional, organism-based; summary of the method: as §1
[8] = test system: THP-1; assay: Cytotoxicity against human THP1 cells after 1 to 4 hrs by MTS assay; assay type: cell-based; summary of the method: as §3
[9] = Apparent volume of distribution during terminal phase in Sprague-Dawley rat at 10 mg/kg, iv and 30 mg/kg, po; assay type: ADME, organism-based; conditions: in vivo, read-out: Vz/F
Summary of the method: (§4)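 Male Sprague-Dawley rats (250–300 g), crossover design. Dosed 10 mg/kg iv, then 2-day washout, then 30 mg/kg oral (free base equivalent), formulated in 1%/20% Encapsin (w/v) and saline. Blood sampled up to 24 h and analysed by LC-MS/MS. Clearance and terminal-phase Vd based on blood concentration.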

[10] = Half life in Sprague-Dawley rat at 10 mg/kg, iv and 30 mg/kg, po; assay type: ADME, organism-based; conditions: in vivo; summary of the method: as §4
[11] = Oral bioavailability in Sprague-Dawley rat at 30 mg/kg; assay type: ADME, organism-based; conditions: in vivo; summary of the method: as §4
[12] = Blood clearance in Sprague-Dawley rat at 10 mg/kg, iv and 30 mg/kg, po; assay type: ADME, organism-based; conditions: whole blood; summary of the method: as §4
[13] = test system: Plasmodium berghei; assay: Antiplasmodial activity against Plasmodium berghei KBG-173 infected in mouse assessed as mouse without parasitemia at 60 mg/kg, sc bid for 3 days measured on day 31; assay type: functional, organism-based; parameters: dose 60 mg/kg
Summary of the method: (§5)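 P. berghei KBG-173: 5 × 10⁶ infected erythrocytes injected intraperitoneally into male mice (24–30 g); parasitemia 1.0–3.7% by day 3. Oil suspension given subcutaneously twice daily at 160, 40 or 10 mg/kg on days 3–5 postinfection (totals 960/240/60 mg/kg); 4–5 mice per group. Blood films on day 6, then biweekly to day 31; film-negative on day 31 counted as cured.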

[14] = test system: Plasmodium berghei; assay: Antiplasmodial activity against Plasmodium berghei KBG-173 infected in mouse assessed as mouse without parasitemia at 240 mg/kg, sc bid for 3 days measured on day 31; assay type: functional, organism-based; parameters: dose 240 mg/kg; summary of the method: as §5

Row | Structure (SMILES) | IC50 [1] [nM] | CD50 [2] [mg/kg] | IC50 [3] [nM] | half-life at 1 µM [4] [h] | half-life at 1 µM [5] [h] | IC50 [6] [nM] | IC50 [7] [nM] | IC50 [8] [nM] | Vd/F [9] [L/kg] | half-life [10] [h] | bioavailability [11] [%] | clearance [12] [mL/min/kg] | Activity [13] | Activity [14]
1 | CC[C@H]1OC(=O)[C@H](C)[C@@H](O[C@H]2C[C@@](C)(OC)[C@@H](O)[C@H](C)O2)[C@H](C)[C@@H](O[C@@H]2O[C@H](C)C[C@H](N(C)C)[C@H]2O)[C@](C)(O)C[C@@H](C)CN(CCCNC(=S)Nc2cccc3ccccc23)[C@H](C)[C@@H](O)[C@]1(C)O | 131 | 195 | 116 | > 2 | > 2 | 48000 | 155 | 40000 |  |  |  |  |  | 
2 | CC[C@H]1OC(=O)[C@H](C)[C@@H](O[C@H]2C[C@@](C)(OC)[C@@H](O)[C@H](C)O2)[C@H](C)[C@@H](O[C@@H]2O[C@H](C)C[C@H](N(C)C)[C@H]2O)[C@](C)(O)C[C@@H](C)CN(CCCNC(=S)NCc2ccccc2)[C@H](C)[C@@H](O)[C@]1(C)O | 156 | 285 | 257 | > 2 | > 2 | > 50000 | 121 | 47000 | 10.4 | 30 | 3.4 | 4 |  | 
3 | CC[C@H]1OC(=O)[C@H](C)[C@@H](O[C@H]2C[C@@](C)(OC)[C@@H](O)[C@H](C)O2)[C@H](C)[C@@H](O[C@@H]2O[C@H](C)C[C@H](N(C)C)[C@H]2O)[C@](C)(O)C[C@@H](C)CN(CCCNC(=S)NCCc2ccccc2)[C@H](C)[C@@H](O)[C@]1(C)O | 200 | 780 | 215 | > 2 | > 2 | 47000 | 167 | 23000 |  |  |  |  | inactive | 
4 | CC[C@H]1OC(=O)[C@H](C)[C@@H](O[C@H]2C[C@@](C)(OC)[C@@H](O)[C@H](C)O2)[C@H](C)[C@@H](O[C@@H]2O[C@H](C)C[C@H](N(C)C)[C@H]2O)[C@](C)(O)C[C@@H](C)CN(CCCN(CCC#N)C(=O)NC(C)c2cccc3ccccc23)[C@H](C)[C@@H](O)[C@]1(C)O (stereo not given in full) | 97 | 510 | 200 | > 2 | > 2 | 48000 | 136 | 40000 |  |  |  |  |  | inactive
5 | CC[C@H]1OC(=O)[C@H](C)[C@@H](O[C@H]2C[C@@](C)(OC)[C@@H](O)[C@H](C)O2)[C@H](C)[C@@H](O[C@@H]2O[C@H](C)C[C@H](N(C)C)[C@H]2O)[C@](C)(O)C[C@@H](C)CN(CCNC(=O)NCc2ccccc2)[C@H](C)[C@@H](O)[C@]1(C)O | 170 |  | 320 | > 2 | > 2 | > 50000 | 287 | 35000 |  |  |  |  |  | 
6 | CC[C@H]1OC(=O)[C@H](C)[C@@H](O[C@H]2C[C@@](C)(OC)[C@@H](O)[C@H](C)O2)[C@H](C)[C@@H](O[C@@H]2O[C@H](C)C[C@H](N(C)C)[C@H]2O)[C@](C)(O)C[C@@H](C)CN(CCN(CCC(N)=O)C(=O)Nc2ccc3ccccc3c2)[C@H](C)[C@@H](O)[C@]1(C)O | 39 |  | 190 | > 2 | > 2 | 13000 | 62 | 7000 |  |  |  |  |  | 
7 | CC[C@H]1OC(=O)[C@H](C)[C@@H](O[C@H]2C[C@@](C)(OC)[C@@H](O)[C@H](C)O2)[C@H](C)[C@@H](O[C@@H]2O[C@H](C)C[C@H](N(C)C)[C@H]2O)[C@](C)(O)C[C@@H](C)CN(CCNC(=O)NC(C)c2cccc3ccccc23)[C@H](C)[C@@H](O)[C@]1(C)O (stereo not given in full) | 46 |  | 179 | > 2 | > 2 | 10000 | 33 | 8000 |  |  |  |  |  | 
8 | CC[C@H]1OC(=O)[C@H](C)[C@@H](O[C@H]2C[C@@](C)(OC)[C@@H](O)[C@H](C)O2)[C@H](C)[C@@H](O[C@@H]2O[C@H](C)C[C@H](N(C)C)[C@H]2O)[C@](C)(O)C[C@@H](C)CN(CCN(CCC#N)C(=O)Nc2ccc3ccccc3c2)[C@H](C)[C@@H](O)[C@]1(C)O | 224 |  | 525 | > 2 | > 2 | 11000 | 125 | 13000 |  |  |  |  |  | 
9 | CC[C@H]1OC(=O)[C@H](C)[C@@H](O[C@H]2C[C@@](C)(OC)[C@@H](O)[C@H](C)O2)[C@H](C)[C@@H](O[C@@H]2O[C@H](C)C[C@H](N(C)C)[C@H]2O)[C@](C)(O)C[C@@H](C)CN(CCCNC(=O)Nc2cccc3ccccc23)[C@H](C)[C@@H](O)[C@]1(C)O | 131 | 150 | 215 | > 2 | > 2 | > 50000 | 173 | > 50000 |  |  |  |  |  | 
10 | CC[C@H]1OC(=O)[C@H](C)[C@@H](O[C@H]2C[C@@](C)(OC)[C@@H](O)[C@H](C)O2)[C@H](C)[C@@H](O[C@@H]2O[C@H](C)C[C@H](N(C)C)[C@H]2O)[C@](C)(O)C[C@@H](C)CN(CCNC(=O)Nc2cccc3ccccc23)[C@H](C)[C@@H](O)[C@]1(C)O | 42 |  | 142 | > 2 | > 2 | 35000 | 79 | 14000 |  |  |  |  |  | 
11 | CC[C@H]1OC(=O)[C@H](C)[C@@H](O[C@H]2C[C@@](C)(OC)[C@@H](O)[C@H](C)O2)[C@H](C)[C@@H](O[C@@H]2O[C@H](C)C[C@H](N(C)C)[C@H]2O)[C@](C)(O)C[C@@H](C)CN(CCCNC(=O)Nc2ccc3ccccc3c2)[C@H](C)[C@@H](O)[C@]1(C)O | 81 | >960 | 138 | > 2 | > 2 | 48000 | 127 | 40000 |  |  |  |  | inactive | inactive
12 | CC[C@H]1OC(=O)[C@H](C)[C@@H](O[C@H]2C[C@@](C)(OC)[C@@H](O)[C@H](C)O2)[C@H](C)[C@@H](O[C@@H]2O[C@H](C)C[C@H](N(C)C)[C@H]2O)[C@](C)(O)C[C@@H](C)CN(CCCN(CCC#N)C(=S)NCc2ccccc2)[C@H](C)[C@@H](O)[C@]1(C)O | 126 | >960 | 204 | > 2 | > 2 | 44000 | 139 | 11000 |  |  |  |  |  | 
13 | CC[C@H]1OC(=O)[C@H](C)[C@@H](O)[C@H](C)[C@@H](O[C@@H]2O[C@H](C)C[C@H](N(C)C)[C@H]2O)[C@](C)(O)C[C@@H](C)CN(CCNC(=S)NCCCc2ccccc2)[C@H](C)[C@@H](O)[C@]1(C)O | 226 |  | 654 | > 2 | > 2 | 14000 | 178 | 7000 |  |  |  |  |  | 
14 | CC[C@H]1OC(=O)[C@H](C)[C@@H](O[C@H]2C[C@@](C)(OC)[C@@H](O)[C@H](C)O2)[C@H](C)[C@@H](O[C@@H]2O[C@H](C)C[C@H](N(C)C)[C@H]2O)[C@](C)(O)C[C@@H](C)CN(CCNC(=S)NCc2ccccc2)[C@H](C)[C@@H](O)[C@]1(C)O | 106 |  | 109 | > 2 | > 2 | 14000 | 72 | 9000 |  |  |  |  |  | 
15 | CC[C@H]1OC(=O)[C@H](C)[C@@H](O[C@H]2C[C@@](C)(OC)[C@@H](O)[C@H](C)O2)[C@H](C)[C@@H](O[C@@H]2O[C@H](C)C[C@H](N(C)C)[C@H]2O)[C@](C)(O)C[C@@H](C)CN(CCNC(=S)Nc2ccccc2)[C@H](C)[C@@H](O)[C@]1(C)O | 113 |  | 183 | > 2 | > 2 | 48000 | 443 | 16000 |  |  |  |  |  | 
